The target of test [1] is T1, Adrenergic receptor alpha-1 (Rattus norvegicus, UniProt P15823+P23944+P43140).
T1 sequence (P15823 whole entry): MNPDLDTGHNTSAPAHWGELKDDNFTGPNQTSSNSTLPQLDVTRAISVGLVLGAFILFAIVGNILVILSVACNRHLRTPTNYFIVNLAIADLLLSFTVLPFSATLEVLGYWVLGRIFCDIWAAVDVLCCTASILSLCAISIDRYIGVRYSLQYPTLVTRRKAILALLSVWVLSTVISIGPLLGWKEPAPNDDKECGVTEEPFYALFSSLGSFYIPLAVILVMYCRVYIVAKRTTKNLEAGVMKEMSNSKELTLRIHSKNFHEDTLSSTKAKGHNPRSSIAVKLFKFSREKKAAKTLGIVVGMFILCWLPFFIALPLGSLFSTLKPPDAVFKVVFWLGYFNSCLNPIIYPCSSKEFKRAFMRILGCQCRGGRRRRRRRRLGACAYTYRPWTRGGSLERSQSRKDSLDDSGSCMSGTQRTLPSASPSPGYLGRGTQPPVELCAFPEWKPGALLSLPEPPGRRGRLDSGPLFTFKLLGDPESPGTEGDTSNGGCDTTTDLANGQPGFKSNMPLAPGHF
T1 sequence (P23944 whole entry): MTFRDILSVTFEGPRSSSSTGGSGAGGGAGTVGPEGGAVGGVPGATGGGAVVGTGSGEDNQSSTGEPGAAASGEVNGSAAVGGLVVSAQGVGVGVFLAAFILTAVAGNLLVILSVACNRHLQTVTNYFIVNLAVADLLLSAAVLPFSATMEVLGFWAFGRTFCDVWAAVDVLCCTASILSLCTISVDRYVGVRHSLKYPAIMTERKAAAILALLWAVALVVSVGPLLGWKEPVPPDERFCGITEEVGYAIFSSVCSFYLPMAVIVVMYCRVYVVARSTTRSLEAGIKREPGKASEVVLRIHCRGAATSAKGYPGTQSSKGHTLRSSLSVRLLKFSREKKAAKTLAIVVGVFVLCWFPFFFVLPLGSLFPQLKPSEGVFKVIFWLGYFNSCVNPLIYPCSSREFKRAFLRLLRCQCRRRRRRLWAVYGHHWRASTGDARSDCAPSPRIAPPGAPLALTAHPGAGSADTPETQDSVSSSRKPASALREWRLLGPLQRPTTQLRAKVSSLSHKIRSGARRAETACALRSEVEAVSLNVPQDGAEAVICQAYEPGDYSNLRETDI
T1 sequence (P43140 whole entry): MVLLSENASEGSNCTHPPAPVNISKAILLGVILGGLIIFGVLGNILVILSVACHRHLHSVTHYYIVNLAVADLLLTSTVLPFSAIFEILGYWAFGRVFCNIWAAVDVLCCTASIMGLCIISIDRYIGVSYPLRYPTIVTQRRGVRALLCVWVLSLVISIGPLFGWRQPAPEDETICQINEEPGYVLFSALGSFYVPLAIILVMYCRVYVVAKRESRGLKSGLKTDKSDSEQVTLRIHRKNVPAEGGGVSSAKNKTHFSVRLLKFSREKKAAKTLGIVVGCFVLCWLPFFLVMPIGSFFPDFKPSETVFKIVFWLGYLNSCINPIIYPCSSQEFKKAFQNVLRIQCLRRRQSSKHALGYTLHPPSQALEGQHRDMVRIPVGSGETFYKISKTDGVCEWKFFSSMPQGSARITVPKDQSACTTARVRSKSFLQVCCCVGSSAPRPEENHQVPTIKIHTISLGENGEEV
The test can be described thus: Compound was tested for the inhibition of [3H]prazosin binding alpha-1-adrenergic receptor of crude rat brain membrane.

In test [2] the test system is Rattus norvegicus. The test can be described thus: Heart rate of compound was measured in anesthetized rats at 0 min. The format is functional. In a few lines:
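Female Sprague-Dawley rats (200–300 g), anesthetized iv with α-chloralose (40 mg/kg), urethane (40 mg/kg) and pentobarbital (15 mg/kg). Carotid artery catheter for blood pressure and heart rate, jugular vein for drugs. Test agent given at 1.0 mg/kg iv in 0.1 M citric acid (1 mg/mL). Pressor responses to iv norepinephrine 0.1 μg/kg, phenylephrine 2.5 μg/kg and angiotensin I 0.1 μg/kg were taken before and 15, 30, 45 and 60 min after dosing. Mean ± SEM.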

The values below come from ChEMBL document CHEMBL1122179, “1-(alkylamino)isochromans: hypotensives with peripheral and central activities” (J Med Chem, 1982).

One may read the Ki as a measure of affinity in units of concentration, obtained from inhibition or displacement. Read a low Ki as a stronger hold on the target.

Take `COc1cc2c(cc1OC)C(CCN1CCN(c3ccc(F)cc3)CC1)OCC2` (configuration not stated): the Ki in test [1] is listed as 4 nM. The HR in test [2] was 417 beats min-1.
